The values that follow come from ChEMBL document CHEMBL1123093, “Synthesis and biological activity of 6-substituted mitosene analogues of the mitomycins” (J Med Chem, 1985).

Series [1] in a line: Partition coefficient between octanol and phosphate buffer (pH 7.4) was observed for the compound. It counts as physicochemical. The gist of the method: (§1)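 Partition coefficient measured as distribution between 1-octanol and pH 7.4 phosphate buffer, following the Hansch method.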
Series [2] is filed under the species Mus musculus. The series is described as follows: Antitumor activity in P388 mouse leukemia and maximum % T/C value was determined at optimal dose (OD). It counts as functional. The gist of the method:
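P388 ascites leukemia: 10⁶ ascites cells implanted in female CDF₁ mice. Each dose level was given on day 1 only, to six mice per dose. Ten control mice received saline. Median survival time (MST) was recorded, and % T/C > 125 was taken as active.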

Series [3] concerns Escherichia coli. The series is described as follows: Phage induction (ILB) in Escherichia coli: ratio was reported at a dose of 0.8 ug/mL.
The subject of series [4] is Escherichia coli. The series is described as follows: Phage induction (ILB) in Escherichia coli: ratio was reported at a dose of 3.1 ug/mL.
Series [5] deals with Mus musculus. As to the kind of experiment: Antitumor activity against P388 mouse leukemia as maximum and average change in body weight was reported at a dose of 6.4 mg/kg per injection. It counts as functional.
The test system of series [6] is Mus musculus. As to the kind of experiment: Antitumor activity against P388 mouse leukemia as maximum and median survival time as % T/C was reported at a dose of 3.2 mg/Kg per injection. It counts as functional. The procedure, abridged:
(§2)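 P388 ascites, 10⁶ cells implanted in female CDF₁ mice. Six mice per dose; single treatment on day 1 only. Ten controls received saline. Survival recorded as median survival time; % T/C = treated vs control MST, with % T/C > 125 taken as active.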

The subject of series [7] is Mus musculus. As to the kind of experiment: Antitumor activity against P388 mouse leukemia as maximum and average change in body weight was reported at a dose of 1.6 mg/kg per injection. It counts as functional.
Series [8] relates to Mus musculus. As to the kind of experiment: Antitumor activity against P388 mouse leukemia as maximum and average change in body weight was reported at a dose of 3.2 mg/kg per injection. It counts as functional.
Series [9] concerns Mus musculus. As to the kind of experiment: Antitumor activity against P388 mouse leukemia as maximum and median survival time as % T/C was reported at a dose of 1.6 mg/Kg per injection. It counts as functional. The gist of the method:
as §2

Series [10] relates to Mus musculus. The series is described as follows: Antitumor activity against P388 mouse leukemia as maximum and median survival time as % T/C was reported at a dose of 0.8 mg/Kg per injection. It counts as functional. The procedure, abridged: as §2
Series [11] concerns Mus musculus. As to the kind of experiment: Antitumor activity against P388 mouse leukemia as maximum and average change in body weight was reported at a dose of 0.8 mg/kg per injection. It counts as functional.
The subject of series [12] is Mus musculus. The series is described as follows: Antitumor activity against P388 mouse leukemia as maximum and median survival time as % T/C was reported at a dose of 12.8 mg/Kg per injection. It counts as functional. The gist of the method: as §2
The subject of series [13] is Mus musculus. As to the kind of experiment: Antitumor activity against P388 mouse leukemia as maximum and average change in body weight was reported at a dose of 12.8 mg/kg per injection. It counts as functional.
For series [14], the system named is Mus musculus. As to the kind of experiment: Antitumor activity against P388 mouse leukemia as maximum and median survival time as % T/C was reported at a dose of 6.4 mg/Kg per injection. It counts as functional. The gist of the method:
as §2

Series [15] concerns Mus musculus. As to the kind of experiment: Antitumor activity against P388 mouse leukemia as maximum and average change in body weight was reported at a dose of 25.6 mg/kg per injection. It counts as functional.
Series [16] concerns Mus musculus. As to the kind of experiment: Antitumor activity against P388 mouse leukemia as maximum and average change in body weight was reported at a dose of 4.8 mg/kg per injection. It counts as functional.
The subject of series [17] is Mus musculus. The series is described as follows: Antitumor activity against P388 mouse leukemia as maximum and average change in body weight was reported at a dose of 0.4 mg/Kg per injection. It counts as functional.
For series [18], the system named is Mus musculus. The series is described as follows: Antitumor activity against P388 mouse leukemia as maximum and median survival time as % T/C was reported at a dose of 0.2 mg/Kg per injection. It counts as functional. The gist of the method:
as §2

For series [19], the system named is Mus musculus. As to the kind of experiment: Antitumor activity against P388 mouse leukemia as maximum and average change in body weight was reported at a dose of 0.2 mg/kg per injection. It counts as functional.
Series [20] deals with Mus musculus. The series is described as follows: Antitumor activity against P388 mouse leukemia as maximum and median survival time as % T/C was reported at a dose of 0.4 mg/Kg per injection. It counts as functional. The procedure, abridged:
as §2

Series [21] concerns Mus musculus. The series is described as follows: Antitumor activity against P388 mouse leukemia as maximum and median survival time as % T/C was reported at a dose of 4.8 mg/Kg per injection. It counts as functional. The procedure, abridged: as §2
The test system of series [22] is Escherichia coli. As to the kind of experiment: Induction of phage in Escherichia coli(ILB) expressed as Ratio of plaques in treated bacterial cultures to those in control at a dose of 3.1 ug/mL. It counts as functional. The gist of the method: (§3)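 Phage induction (ILB) in Escherichia coli: latent phage was activated in bacterial cultures exposed to compound at the stated concentration. Plaques (clear areas) were counted, and the value reported is plaques in treated culture divided by plaques in the untreated control.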

The test system of series [23] is Escherichia coli. The series is described as follows: Induction of phage in Escherichia coli(ILB) expressed as Ratio of plaques in treated bacterial cultures to those in control at a dose of 0.8 ug/mL. It counts as functional. The gist of the method: as §3
Series [24] in a line: Partition coefficient between octanol and phosphate buffer (pH 7.4) was observed for the compound at pH 7.4. It counts as physicochemical. The gist of the method:
as §1

The logD is lipophilicity at a set pH, counting ionised and neutral species. High values mean higher lipophilicity, low ones lower lipophilicity. As a reminder, the T/C is the result in the treated group divided by that in the control group, in per cent. `COC1=CC(=O)c2c(c(COC(N)=O)c3n2CCC3OC(C)=O)C1=O` (centres undefined): in [1], the pH-dependent lipophilicity (logD) worked out at 0.72. For the same molecule, the T/C in series [2] is listed as 111%. The ILB amounted to 11.9 in series [3] and 18.6 in series [4].

`CNC(=O)OCc1c2c(n3c1C(OC(C)=O)CC3)C(=O)C=C(N1CCCC1)C2=O` (centres undefined) registered a logD in [1] of 1.4. The ILB in [3] and in [4] was 1 in each case.

Turning to `COC1=C(C)C(=O)c2c(c(COC(N)=O)c3n2CCC3OC(C)=O)C1=O` (centres undefined), the pH-dependent lipophilicity (logD) in series [1] was 1.54. The Average weight change in series [5] was 0.1 g; in [7] it was 0.6 g; in [8] it was 0.3 g; in series [11], 1 g. Also, the T/C in [6] turned out to be 133%; in [2] it was 165%; in [9], 124%; in series [10], 114%. Further, the ILB stood at 13.2 in series [3] and 24.5 in series [4].

`CNC(=O)OCc1c2c(n3c1C(OC(C)=O)CC3)C(=O)C(Br)=C(OC)C2=O` (centres undefined): the T/C in series [2] was 100%. Further, the results for the ILB in series [3] and in series [4] were 7.1 and 12.4, respectively.

Molecule `CNC(=O)OCc1c2c(n3c1C(OC(C)=O)CC3)C(=O)C(C)=C(OC)C2=O` (centres undefined) registered a logD in series [1] of 2.39. Also, the T/C was 145% in [12], 120% in [6], 180% in series [2] and 135% in series [14]. Further, the Average weight change in [5] is 1.2 g; in series [13], 0 g; in series [8] it was 1 g; in series [15] it was -0.2 g. The ILB in series [3] is listed as 16.6; in [4], 34.1.

Consider `CNC(=O)OCc1c2c(n3c1C(OC(C)=O)CC3)C(=O)C=C(OC)C2=O` (centres undefined), for which the logD in [1] was found to be 1.19. Further, in series [2], the T/C came out at 106%. Moreover, the ILB in series [3] came out at 6; in [4], 10.1.

`CNC(=O)OCc1c2c(n3c1C(OC(C)=O)CC3)C(=O)C(Cl)=C(OC)C2=O` (centres undefined) gave a logD in series [1] of 2.08. Moreover, the ILB in [3] came to 12.1; in [4], 27.

For the molecule `CO[C@@]12[C@H](COC(N)=O)C3=C(C(=O)C(C)=C(N)C3=O)N1C[C@@H]1N[C@@H]12` [MITOMYCIN], the Average weight change in series [16] was -2.2 g; in [17] it was 0.3 g; in series [19], 0.8 g; in series [7], -0.2 g; in series [8], -0.7 g; in series [11] it was 0.5 g. For the same molecule, the T/C in [18] is on record as 120%; in [6] it was 195%; in series [20], 130%; in [21], 205%; in series [9] it was 150%; in [10], 135%.

As for `CNC(=O)OCc1c2c(n3c1C(OC(C)=O)CC3)C(=O)C(Br)=C(N)C2=O` (centres undefined), the ILB in series [22] came to 1.1; in series [23], 1.2. The same molecule returned a logD in series [24] of 1.15.
